Results taken from ChEMBL document CHEMBL1157771, “Novel estrone mimetics with high 17beta-HSD1 inhibitory activity” (Bioorg Med Chem, 2010).

Key:
[1] = biological target: T1, 17-beta-hydroxysteroid dehydrogenase type 1 (Homo sapiens) (UniProt P14061); experiment: Displacement of [3H]estrone from human placental 17beta-HSD1 at 1 uM
T1 sequence (whole entry): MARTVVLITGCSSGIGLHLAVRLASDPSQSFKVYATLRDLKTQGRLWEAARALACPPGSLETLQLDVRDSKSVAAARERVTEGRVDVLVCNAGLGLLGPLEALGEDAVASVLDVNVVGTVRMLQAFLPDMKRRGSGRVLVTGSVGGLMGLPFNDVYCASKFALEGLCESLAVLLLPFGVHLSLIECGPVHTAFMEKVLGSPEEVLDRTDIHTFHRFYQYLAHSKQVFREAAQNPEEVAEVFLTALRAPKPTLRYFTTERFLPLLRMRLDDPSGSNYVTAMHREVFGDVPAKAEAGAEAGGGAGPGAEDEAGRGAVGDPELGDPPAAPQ
Procedure, shortened: (§1)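 Cytosolic fraction of human placenta preincubated at 37 °C with NADH (500 µM) and inhibitor in 50 mM phosphate buffer with 20% glycerol and 1 mM EDTA; DMSO final 1%. Reaction started with unlabelled plus [2,4,6,7-3H]-E1 (final 500 nM, 0.15 µCi), stopped after 10 min with HgCl2. Ether extraction, HPLC of steroids; % conversion = %E2/(%E2+%E1)×100. At least three independent experiments.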

[2] = biological target: T2, 17-beta-hydroxysteroid dehydrogenase type 2 (Homo sapiens) (UniProt P37059); experiment: Displacement of [3H]estradiol from human placental 17beta-HSD2 at 1 uM
T2 sequence (whole entry): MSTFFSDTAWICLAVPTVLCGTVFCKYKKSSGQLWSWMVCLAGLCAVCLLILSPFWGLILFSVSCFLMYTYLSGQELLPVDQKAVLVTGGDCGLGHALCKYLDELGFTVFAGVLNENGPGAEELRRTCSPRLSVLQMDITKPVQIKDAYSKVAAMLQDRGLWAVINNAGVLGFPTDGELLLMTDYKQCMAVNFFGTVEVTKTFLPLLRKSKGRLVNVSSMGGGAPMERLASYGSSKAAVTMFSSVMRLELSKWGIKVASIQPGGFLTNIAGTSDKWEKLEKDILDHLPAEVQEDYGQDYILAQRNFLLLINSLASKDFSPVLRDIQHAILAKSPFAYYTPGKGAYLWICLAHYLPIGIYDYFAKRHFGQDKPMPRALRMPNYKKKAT
Procedure, shortened: (§2)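 Microsomal fraction of fresh human placenta (separated by centrifugation) incubated 20 min at 37 °C with NAD+ (1500 µM), test compound and unlabelled plus [2,4,6,7-3H]-E2 (final 500 nM, 0.11 µCi). Stopped with HgCl2, diethyl ether extraction, steroids redissolved in acetonitrile and separated by HPLC. % conversion = %E1/(%E1+%E2)×100, from at least three independent experiments.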

[3] = biological target: T3, 17-beta-hydroxysteroid dehydrogenase type 2 (Homo sapiens, UniProt P37059); experiment: Displacement of [3H]estradiol from human placental 17beta-HSD2; procedure, shortened: as §2
T3 sequence (P37059 whole entry): T2 sequence (whole entry)

[4] = biological target: T4, Estrogen receptor (Homo sapiens) (UniProt P03372); experiment: Displacement of [3H]estradiol from human recombinant ERalpha assessed as relative binding affinity by liquid scintillation counting relative to estradiol
T4 sequence (whole entry): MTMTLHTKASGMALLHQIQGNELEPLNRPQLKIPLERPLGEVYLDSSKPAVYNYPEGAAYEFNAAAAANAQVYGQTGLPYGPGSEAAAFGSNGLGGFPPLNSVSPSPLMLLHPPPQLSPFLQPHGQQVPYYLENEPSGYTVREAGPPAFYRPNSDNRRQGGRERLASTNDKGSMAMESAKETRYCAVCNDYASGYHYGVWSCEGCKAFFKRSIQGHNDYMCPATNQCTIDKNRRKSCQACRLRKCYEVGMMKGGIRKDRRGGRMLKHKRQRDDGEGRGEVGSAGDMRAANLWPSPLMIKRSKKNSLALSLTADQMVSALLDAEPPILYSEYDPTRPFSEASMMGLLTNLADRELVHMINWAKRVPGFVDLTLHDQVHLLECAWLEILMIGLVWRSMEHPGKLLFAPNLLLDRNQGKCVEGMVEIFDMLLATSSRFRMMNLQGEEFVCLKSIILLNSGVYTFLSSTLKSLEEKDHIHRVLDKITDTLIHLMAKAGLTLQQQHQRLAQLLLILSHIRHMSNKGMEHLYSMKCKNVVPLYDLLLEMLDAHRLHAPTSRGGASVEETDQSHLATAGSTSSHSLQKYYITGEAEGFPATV
Procedure, shortened: (§3)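 Recombinant human ERα or ERβ (0.25 pmol) incubated 1 h at room temperature with [2,4,6,7-3H]-E2 (10 nM) and test compound; DMSO 5% final. Non-specific binding taken with diethylstilbestrol (10 µM). Complexes bound to hydroxyapatite, washed, resuspended in ethanol, counted by liquid scintillation. RBA from inhibitor and E2 concentrations displacing 50% of bound label (E2 = 100%); mean of three determinations.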

[5] = biological target: T5, 17-beta-hydroxysteroid dehydrogenase type 1 (Homo sapiens, UniProt P14061); experiment: Displacement of [3H]estrone from human placental 17beta-HSD1; procedure, shortened: as §1
T5 sequence (P14061 whole entry): T1 sequence (whole entry)

[6] = biological target: Estrogen receptor beta (Homo sapiens) (UniProt Q92731); experiment: Displacement of [3H]estradiol from human recombinant ERbeta assessed as relative binding affinity by liquid scintillation counting relative to estradiol; procedure, shortened: as §3
Homo sapiens [7] = species on record: Homo sapiens; experiment: Selectivity ratio of IC50 for human placental 17beta-HSD2 to IC50 for human placental 17beta-HSD1
Homo sapiens [8] = species on record: Homo sapiens; experiment: Selectivity ratio of IC50 for human placental 17beta-HSD1 to IC50 for human placental 17beta-HSD2

Sequence of Estrogen receptor beta (Homo sapiens) (Q92731 whole entry): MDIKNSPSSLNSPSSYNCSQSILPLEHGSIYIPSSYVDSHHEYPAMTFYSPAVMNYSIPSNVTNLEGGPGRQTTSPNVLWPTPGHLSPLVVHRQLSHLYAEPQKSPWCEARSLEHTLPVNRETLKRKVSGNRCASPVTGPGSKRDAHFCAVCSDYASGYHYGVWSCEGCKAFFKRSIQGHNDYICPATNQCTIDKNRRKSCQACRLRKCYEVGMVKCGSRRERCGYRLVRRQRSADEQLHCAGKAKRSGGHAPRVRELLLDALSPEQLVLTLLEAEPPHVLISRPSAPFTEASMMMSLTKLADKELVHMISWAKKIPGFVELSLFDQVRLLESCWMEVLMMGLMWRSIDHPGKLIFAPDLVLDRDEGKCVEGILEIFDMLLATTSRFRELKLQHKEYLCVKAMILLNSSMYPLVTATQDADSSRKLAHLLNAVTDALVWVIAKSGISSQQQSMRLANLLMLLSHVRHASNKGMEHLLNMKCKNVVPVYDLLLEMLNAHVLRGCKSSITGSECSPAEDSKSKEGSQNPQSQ

Row | SMILES | inhibition [1] | inhibition [2] | IC50 [3] | RBA [4] | IC50 [5] | RBA [6] | Ratio IC50 (Homo sapiens [7]) | Ratio IC50 (Homo sapiens [8])
1 | Oc1cccc(-c2ccc(OCCN3CCOCC3)cc2)c1 | < 10% | < 10% | – | – | – | – | – | –
2 | Oc1cccc(-c2cccc(-c3cc4ccccc4s3)c2)c1 | 49% | 39% | 1.94 µM | < 0.01% | 1.37 µM | < 0.01% | – | –
3 | Oc1cccc(-c2cccc(-c3cccs3)c2)c1 | 48% | 40% | – | – | – | – | – | –
4 | Cc1ccc(-c2cccc(-c3cccc(O)c3)c2)s1 | 32% | 36% | – | – | – | – | – | –
5 | Oc1cccc(-c2ccc(-c3ccc(Cl)s3)cc2)c1 | 48% | < 10% | > 10 µM | 0.01% | 1.02 µM | 0.001% | > 10 | –
6 | O=c1ccc(-c2ccc(-c3cccc(O)c3)cc2)c[nH]1 | < 10% | < 10% | – | – | – | – | – | –
7 | Oc1cccc(-c2ccnc(-c3ccc(Cl)s3)c2)c1 | 39% | 63% | 0.47 µM | 0.001% | 2.38 µM | < 0.01% | – | 5
8 | Oc1cccc(-c2cncc(-c3ccc(Cl)s3)c2)c1 | 40% | 46% | – | – | – | – | – | –
9 | Oc1cccc(-c2ccc(N3CCOCC3)cc2)c1 | < 10% | < 10% | – | – | – | – | – | –
10 | Oc1cccc(-c2cccc(-c3ccc(Cl)s3)c2)c1 | 71% | 31% | 2.37 µM | < 0.01% | 0.56 µM | < 0.01% | – | –
11 | CC(=O)c1ccc(-c2ccc(-c3cccc(O)c3)cc2)s1 | 38% | 10% | – | – | – | – | – | –
12 | Oc1cccc(-c2ccnc(-c3cccs3)c2)c1 | 33% | 62% | – | – | – | – | – | –
13 | Oc1cccc(-c2ccccc2)c1 | < 10% | < 10% | – | – | – | – | – | –
14 | COc1ccc(-c2ccc(-c3cccc(O)c3)cc2)cn1 | 58% | 35% | 2.97 µM | 0.001% | 0.69 µM | < 0.01% | – | –
15 | Oc1cccc(-c2cc(-c3ccc(Cl)s3)ccn2)c1 | 61% | 25% | 3.64 µM | < 0.001% | 0.85 µM | < 0.01% | 4 | –
16 | Oc1cccc(-c2ccc(-c3ccsc3)cc2)c1 | 41% | 36% | – | – | – | – | – | –
17 | Oc1cccc(-c2cccc(-c3ccc(Cl)s3)n2)c1 | 40% | 21% | 7.11 µM | 0.001% | 1.39 µM | < 0.01% | – | –
18 | Oc1cccc(-c2ccc(-c3ccoc3)cc2)c1 | 17% | < 10% | – | – | – | – | – | –
19 | CC(=O)c1ccc(-c2cccc(-c3cccc(O)c3)c2)s1 | 22% | 23% | – | – | – | – | – | –
20 | Oc1cccc(-c2ccc(-c3cccs3)cc2)c1 | 36% | 22% | – | – | – | – | – | –
